Measurements as given in ChEMBL document CHEMBL2417468, “4β-[4'-(1-(Aryl)ureido)benzamide]podophyllotoxins as DNA topoisomerase I and IIα inhibitors and apoptosis inducing agents” (2013).
The source made the active and inactive calls. The calls are words filed in the database; no cut-off is given here.

Tests used:
[1] = tested on: COLO 205; assay: Growth inhibition of human COLO205 cells after 48 hrs by sulforhodamine B assay; assay type: functional; settings: COLO 205, 48 h
[2] = tested on: MDA-MB-231; assay: Cytotoxicity against human MDA-MB-231 cells assessed as cell viability at 2 to 4 uM after 24 hrs by MTT assay; assay type: functional, cell-based
Procedure, shortened: (§1)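 Colo-205 (RPMI, 10% FCS) and MDA-MB-231 (DMEM, 2 mM glutamax, 10% FCS, penicillin/streptomycin) seeded at 1 104 cells/well, 18 h preincubation; fresh medium with compound at 0.5, 1, 2 and 4 µM for 24 h at 37 °C; MTT 2 h, formazan solubilised, OD 570 nm; DMSO ≤0.25%, DMSO-only wells as untreated control.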

[3] = tested on: COLO 205; assay: Induction of apoptosis in human COLO205 cells assessed as blebbing at 2 to 4 uM after 24 hrs by Hoechst staining-based confocal microscopic analysis; assay type: functional, cell-based
Procedure, shortened: (§2)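 Colo-205 cells on coverslips treated 24 h at 2 and 4 µM, 4% paraformaldehyde fixed 15 min, RNase-treated 30 min at 37 °C, Hoechst-stained; nuclear morphology (fragmentation, blebbing) by confocal microscopy versus untreated cells.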

[4] = tested on: COLO 205; assay: Cytotoxicity against human COLO205 cells assessed as reduction in cellular ATP level at 2 uM after 24 hrs by bioluminescence assay; assay type: functional, cell-based
Procedure, shortened: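 Colo-205 cells exposed 24 h at 2 µM, lysed in ice-cold RIPA, debris spun off at 4 °C; intracellular ATP in supernatant by luciferin-luciferase bioluminescence kit; three independent experiments, mean ± S.D., untreated control.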

[5] = tested on: COLO 205; assay: Induction of apoptosis in human COLO205 cells assessed as caspase-3 activation at 2 uM after 24 hrs by ELISA; assay type: functional, cell-based
Procedure, shortened: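 Colo-205 cells exposed 24 h at 2 µM; lysates in 2X reaction buffer with DTT plus caspase substrate, 1 h at 37 °C; fluorescence read at ex 400/em 505 nm; three independent experiments, mean ± S.D., versus untreated control.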

[6] = tested on: MDA-MB-231; assay: Cytotoxicity against human MDA-MB-231 cells assessed as cell viability at <0.5 to 1 uM after 24 hrs by MTT assay; assay type: functional, cell-based; procedure, shortened: as §1
[7] = tested on: COLO 205; assay: Induction of apoptosis in human COLO205 cells assessed as DNA fragmentation at 2 to 4 uM after 24 hrs by Hoechst staining-based confocal microscopic analysis; assay type: functional, cell-based; procedure, shortened: as §2
[8] = Growth inhibition of human Gurav cells after 48 hrs by sulforhodamine B assay; assay type: functional
[9] = tested on: COLO 205; assay: Induction of apoptosis in human COLO205 cells assessed as caspase-3 activation at 2 uM after 24 hrs by Western blotting analysis; assay type: functional, cell-based
Procedure, shortened: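 Colo-205 cells grown to 80% confluency, 2 µM final for 24 h; RIPA lysates with protease inhibitors, Bradford-quantified, 50 µg protein per lane on 12% SDS-PAGE, PVDF transfer, probed overnight at 4 °C for active caspase-3, β-actin as loading control, chemiluminescent detection.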

[10] = tested on: SiHa; assay: Growth inhibition of human SiHa cells after 48 hrs by sulforhodamine B assay; assay type: functional
[11] = tested on: COLO 205; assay: Cytotoxicity against human COLO205 cells assessed as viable cells at 2 uM after 24 hrs by trypan blue exclusion assay; assay type: functional, cell-based
Procedure, shortened: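 Colo-205 cells treated 24 h at 1, 2 and 4 µM, trypsinised, mixed with 0.4% trypan blue (10 µl per 100 µl cells), counted on haemocytometer; percentage dead cells calculated; triplicate samples.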

[12] = tested on: MCF7; assay: Growth inhibition of human MCF7 cells after 48 hrs by sulforhodamine B assay; assay type: functional; settings: MCF7, 48 h
[13] = tested on: COLO 205; assay: Cell cycle arrest in human COLO205 cells assessed as accumulation at G0/G1 phase at 2 uM after 24 hrs by propidium iodide staining-based FACS flow cytometric analysis (reference value: 65.23%); assay type: functional
[14] = tested on: A549; assay: Growth inhibition of human A549 cells after 48 hrs by sulforhodamine B assay; assay type: functional; settings: A549, 48 h
[15] = tested on: KB; assay: Growth inhibition of human KB cells after 48 hrs by sulforhodamine B assay; assay type: functional
[16] = tested on: COLO 205; assay: Cell cycle arrest in human COLO205 cells assessed as accumulation at S phase at 2 uM after 24 hrs by propidium iodide staining-based FACS flow cytometric analysis (reference value: 4.21%); assay type: functional
[17] = tested on: ZR-75-1; assay: Growth inhibition of human ZR-75-1 cells after 48 hrs by sulforhodamine B assay; assay type: functional; settings: ZR-75-1, 48 h
[18] = tested on: COLO 205; assay: Cytotoxicity against human COLO205 cells assessed as cell viability at <0.5 to 1 uM after 24 hrs by MTT assay; assay type: functional, cell-based; procedure, shortened: as §1
[19] = target: DNA topoisomerase 2-alpha (Homo sapiens) (UniProt P11388); assay: Inhibition of human topoisomerase 2alpha-mediated relaxation of supercoiled pBR322 DNA at 2 uM after 30 mins by agarose gel electrophoresis
Sequence of DNA topoisomerase 2-alpha (Homo sapiens) (P11388 whole entry): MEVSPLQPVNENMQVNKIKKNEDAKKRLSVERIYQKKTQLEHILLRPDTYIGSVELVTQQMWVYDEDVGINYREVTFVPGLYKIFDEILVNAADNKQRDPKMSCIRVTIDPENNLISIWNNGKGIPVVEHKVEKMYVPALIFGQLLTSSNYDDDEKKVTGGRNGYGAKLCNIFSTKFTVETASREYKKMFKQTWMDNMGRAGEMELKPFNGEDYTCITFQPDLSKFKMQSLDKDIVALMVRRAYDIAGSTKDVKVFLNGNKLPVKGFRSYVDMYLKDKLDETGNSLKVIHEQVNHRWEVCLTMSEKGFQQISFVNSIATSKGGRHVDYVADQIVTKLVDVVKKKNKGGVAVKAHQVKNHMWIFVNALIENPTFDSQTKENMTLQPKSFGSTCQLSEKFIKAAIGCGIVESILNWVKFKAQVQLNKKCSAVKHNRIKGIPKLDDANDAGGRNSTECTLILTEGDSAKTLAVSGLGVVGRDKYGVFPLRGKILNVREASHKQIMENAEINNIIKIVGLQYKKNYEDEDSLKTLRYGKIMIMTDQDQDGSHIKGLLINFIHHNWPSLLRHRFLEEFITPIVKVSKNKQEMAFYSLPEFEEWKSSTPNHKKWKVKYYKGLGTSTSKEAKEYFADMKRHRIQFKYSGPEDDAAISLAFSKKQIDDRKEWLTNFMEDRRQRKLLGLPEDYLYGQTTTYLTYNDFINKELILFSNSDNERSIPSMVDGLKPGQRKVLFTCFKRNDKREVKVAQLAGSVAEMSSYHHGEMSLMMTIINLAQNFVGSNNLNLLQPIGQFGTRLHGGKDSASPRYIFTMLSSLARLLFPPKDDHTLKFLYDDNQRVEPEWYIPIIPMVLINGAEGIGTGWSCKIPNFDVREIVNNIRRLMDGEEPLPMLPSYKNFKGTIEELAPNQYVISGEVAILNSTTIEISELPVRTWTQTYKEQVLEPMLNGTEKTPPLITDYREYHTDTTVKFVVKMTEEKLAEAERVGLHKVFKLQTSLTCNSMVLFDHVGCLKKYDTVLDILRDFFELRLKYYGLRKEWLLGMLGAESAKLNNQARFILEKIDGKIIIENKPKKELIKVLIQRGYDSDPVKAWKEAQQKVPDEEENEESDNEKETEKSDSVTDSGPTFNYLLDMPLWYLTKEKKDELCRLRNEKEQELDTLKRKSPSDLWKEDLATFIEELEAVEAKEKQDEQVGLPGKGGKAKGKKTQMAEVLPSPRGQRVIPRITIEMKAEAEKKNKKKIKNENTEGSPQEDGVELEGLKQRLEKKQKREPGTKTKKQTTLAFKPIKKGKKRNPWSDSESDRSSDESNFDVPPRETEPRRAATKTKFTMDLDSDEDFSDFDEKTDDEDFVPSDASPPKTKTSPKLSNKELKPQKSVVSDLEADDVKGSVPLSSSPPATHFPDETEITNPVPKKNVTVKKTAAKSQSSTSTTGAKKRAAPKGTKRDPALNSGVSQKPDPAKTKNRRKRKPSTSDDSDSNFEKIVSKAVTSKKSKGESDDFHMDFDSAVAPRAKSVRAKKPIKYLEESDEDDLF
Procedure, shortened: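 Purified human topoisomerase IIα (4 units) with 200 ng supercoiled pBR322 and compound at 2 µM, 30 min at 30 °C in 10 mM Tris-HCl pH 7.9, 50 mM NaCl, 5 mM MgCl2, 1 mM EDTA, 1 mM ATP, 15 µg/mL BSA; EDTA-stopped; 1% agarose gel in TAE, ethidium bromide, UV visualisation.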

[20] = Growth inhibition of human DWD cells after 48 hrs by sulforhodamine B assay; assay type: functional
[21] = tested on: A2780; assay: Growth inhibition of human A2780 cells after 48 hrs by sulforhodamine B assay; assay type: functional; settings: A2780, 48 h
[22] = tested on: COLO 205; assay: Cell cycle arrest in human COLO205 cells assessed as accumulation at G2/M phase at 2 uM after 24 hrs by propidium iodide staining-based FACS flow cytometric analysis (reference value: 29.52%); assay type: functional
[23] = target: T1, DNA topoisomerase 1 (Homo sapiens) (UniProt P11387); assay: Inhibition of human topoisomerase 1-mediated relaxation of supercoiled pBR322 DNA at 2 uM after 30 mins by agarose gel electrophoresis
T1 sequence (whole entry): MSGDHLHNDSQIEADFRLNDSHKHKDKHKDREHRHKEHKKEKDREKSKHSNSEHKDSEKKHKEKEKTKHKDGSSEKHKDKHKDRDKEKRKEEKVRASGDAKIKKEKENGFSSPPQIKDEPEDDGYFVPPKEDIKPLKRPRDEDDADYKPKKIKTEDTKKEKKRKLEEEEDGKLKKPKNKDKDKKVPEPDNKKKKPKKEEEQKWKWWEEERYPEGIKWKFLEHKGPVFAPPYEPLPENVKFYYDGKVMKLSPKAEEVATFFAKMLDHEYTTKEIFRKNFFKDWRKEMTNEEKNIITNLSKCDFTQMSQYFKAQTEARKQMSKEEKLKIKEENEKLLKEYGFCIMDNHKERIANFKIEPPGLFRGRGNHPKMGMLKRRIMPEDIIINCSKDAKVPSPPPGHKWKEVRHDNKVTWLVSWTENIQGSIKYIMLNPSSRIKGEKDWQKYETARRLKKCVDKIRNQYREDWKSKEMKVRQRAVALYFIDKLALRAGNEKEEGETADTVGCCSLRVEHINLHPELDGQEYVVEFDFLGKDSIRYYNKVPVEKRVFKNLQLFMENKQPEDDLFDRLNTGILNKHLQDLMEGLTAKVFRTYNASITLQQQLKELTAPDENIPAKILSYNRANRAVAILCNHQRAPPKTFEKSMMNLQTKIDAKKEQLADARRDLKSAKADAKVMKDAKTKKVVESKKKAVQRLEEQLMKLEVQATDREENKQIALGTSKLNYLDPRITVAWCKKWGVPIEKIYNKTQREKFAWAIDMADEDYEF
Procedure, shortened: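 500 ng supercoiled pBR322 with 0.4 units recombinant human topoisomerase I, compound at 2 µM, 30 min at 37 °C in 10 mM Tris-HCl pH 7.9, 150 mM NaCl, 0.1% BSA, 1 mM spermidine, 5% glycerol; stopped with sarcosyl/dye; relaxation read on 1% agarose gel; camptothecin as reference.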

[24] = tested on: COLO 205; assay: Cytotoxicity against human COLO205 cells assessed as cell viability at 2 to 4 uM after 24 hrs by MTT assay; assay type: functional, cell-based; procedure, shortened: as §1
[25] = tested on: HOP-62; assay: Growth inhibition of human HOP62 cells after 48 hrs by sulforhodamine B assay; assay type: functional; settings: HOP-62, 48 h

Compound: COc1cc([C@@H]2c3cc4c(cc3[C@@H](NC(=O)c3ccc(NC(=O)Nc5ccc(Cl)cc5)cc3)[C@H]3COC(=O)[C@H]23)OCO4)cc(OC)c1OC
- GI50 [1]: 10 nM
- Activity [2]: Active
- Activity [3]: Active
- Activity [4]: Active
- Activity [5]: Active
- Activity [6]: inactive
- Activity [7]: Active
- GI50 [8]: 1970 nM
- Activity [9]: Active
- GI50 [10]: inactive
- Activity [11]: Active
- GI50 [12]: 110 nM
- Activity [13]: 78.12%
- GI50 [14]: 2140 nM
- GI50 [15]: inactive
- Percent of cells in S phase [16]: 4.83%
- GI50 [17]: 130 nM
- Activity [18]: inactive
- Inhibition of relaxation (qualitative call) [19]: Active
- GI50 [20]: 100 nM
- GI50 [21]: 2200 nM
- Activity [22]: 17.06%
- inhibition [23]: Active
- Activity [24]: Active
- GI50 [25]: 170 nM
